This passage reports inhibition and Activity results from ChEMBL document CHEMBL1177775, “A novel synthesis of 3-aryl coumarins and evaluation of their antioxidant and lipoxygenase inhibitory activity” (Bioorg Med Chem Lett, 2010).

A short description of test [1]: Antioxidant activity assessed as inhibition of AAPH-induced lipid peroxidation at 100 uM by UV spectrophotometry. It is filed as functional.
Test [2] relates to Radical scavenging activity. Briefly: Antioxidant activity assessed as DPPH radical scavenging activity at 50 uM after 20 mins. The format is functional. In outline:
(§1)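 Interaction with the stable DPPH free radical in an iron-free system, with compounds at 50 μM. Readings were taken at 20 and 60 min. Each experiment was run at least in triplicate, and the standard deviation of absorbance was under 10% of the mean.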

Test [3] relates to Radical scavenging activity. Put plainly: Antioxidant activity assessed as DPPH radical scavenging activity at 50 uM after 60 mins. The format is functional. In outline: as §1
A general note: Loss of DPPH colour is used to gauge radical scavenging.

The test system of the next test is Glycine max. Briefly: Inhibition of soybean lipoxygenase at 100 uM.

Calls of active or inactive are those of the source. The rule behind the calls is not given here.

With `Cc1c(C)c2c(c(C)c1O)CCC(C)(C(=O)O)O2` (stereo not drawn), the inhibition (usually the change of the read-out against control, counted positive when it falls) in test [1] amounted to 63%.

For `Cc1c(-c2ccccc2Br)c(=O)oc2ccccc12`, the values for the inhibition (in test [1]; in the test with Glycine max) were 20% and 6%, respectively. Further, the results for the Activity in test [2] and in test [3] were 4% and 3%, respectively.

For the molecule `COc1ccc(-c2cc3ccccc3oc2=O)cc1OC`, the inhibition in test [1] came to 47%. In addition, the Activity is 4% in test [2] and 7% in test [3]. Further, the inhibition result with Glycine max was “inactive”.

For `CC(Cc1ccc(O)c(O)c1)C(C)Cc1ccc(O)c(O)c1` (stereo not drawn), the Activity came out at 84% in test [2] and 83% in test [3]. In the test with Glycine max, this molecule had an inhibition of 40%.

On to `COc1ccc(-c2c(C)c3ccccc3oc2=O)cc1OC`, for which the inhibition is 36% in test [1] and 31% with Glycine max. For the same molecule, the Activity turned out to be 8% in test [2] and 10% in test [3].

Take `Cc1c(-c2ccc(Br)cc2)c(=O)oc2ccccc12`: the inhibition in test [1] came to 70%. Moreover, the results for the Activity in test [2] and in test [3] were 3% and 4%, respectively. In the test on Glycine max, the inhibition entry was “inactive”.

For `COc1ccc(-c2c(C)c3ccccc3oc2=O)cc1`, the results for the inhibition (in test [1]; in the test with Glycine max) were 24% and 62%, respectively. Besides, the figures for the Activity in test [2] and in test [3] were 5% and 2%, respectively.

`Cc1c(-c2ccc(O)cc2)c(=O)oc2ccccc12`: in test [1], the inhibition is 20%. The Activity came to 5% in test [2] and 9% in test [3]. The inhibition entry with Glycine max is “inactive”.
